In series [1] the target is T1, Dual specificity tyrosine-phosphorylation-regulated kinase 1A (Homo sapiens, UniProt Q13627). Nature of the series: Binding affinity to biotinylated DYRK1A (unknown origin) expressed in Escherichia coli BL21 (DE3) assessed as dissociation constant measured up to 5 min by SPR method.
The target of series [2] is T1, Dual specificity tyrosine-phosphorylation-regulated kinase 1A. Nature of the series: Displacement of Kinase tracer 236 from biotinylated DYRK1A (unknown origin) expressed in Escherichia coli BL21 (DE3) incubated for 1.5 hrs by TR-FRET assay. On the technique in general: In TR-FRET formats the signal depends on donor and acceptor labels being close together.
The nature of series [3]: Thermodynamic solubility of the compound at pH 6.8. To be noted: buffer, read-out: Therm_solubility. Format: physicochemical. A digest of the protocol: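 Thermodynamic solubility measured at pH 6.8 in a single experiment, reported in […].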
The target of series [4] is Dual specificity protein kinase CLK3 (Homo sapiens) (UniProt P49761). Nature of the series: Inhibition of wild-type human full length CLK3 (M1 to R490 residues) expressed in bacterial expression system assessed as remaining activity at 1 uM by Kinomescan method relative to control. A digest of the protocol:
(§1)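 KINOMEscan competition binding panel run with inhibitor at 1 μM; read-out is remaining kinase activity (percent of control).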

The target of series [5] is Glycogen synthase kinase-3 beta (Homo sapiens) (UniProt P49841). Nature of the series: Inhibition of wild-type human full length GSK3B (M1 to T433 residues) expressed in mammalian expression system assessed as remaining activity at 1 uM by Kinomescan method relative to control. In short, it runs like this: as §1
Chain of Glycogen synthase kinase-3 beta (Homo sapiens) (P49841 whole entry, looked up, the tested form may be a part): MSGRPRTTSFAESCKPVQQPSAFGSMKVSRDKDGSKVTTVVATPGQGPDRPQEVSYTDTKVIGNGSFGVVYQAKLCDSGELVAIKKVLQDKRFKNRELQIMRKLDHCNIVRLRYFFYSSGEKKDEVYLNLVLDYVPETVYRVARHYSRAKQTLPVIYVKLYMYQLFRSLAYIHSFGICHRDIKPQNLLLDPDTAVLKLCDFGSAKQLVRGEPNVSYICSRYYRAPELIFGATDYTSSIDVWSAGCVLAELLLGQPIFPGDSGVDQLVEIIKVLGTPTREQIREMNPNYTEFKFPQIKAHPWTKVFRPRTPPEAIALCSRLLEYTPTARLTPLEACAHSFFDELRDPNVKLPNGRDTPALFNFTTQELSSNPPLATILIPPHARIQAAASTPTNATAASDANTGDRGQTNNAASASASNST
In series [6] the target is T2, Dual specificity tyrosine-phosphorylation-regulated kinase 2 (Homo sapiens) (UniProt Q92630).
T2 sequence (whole entry): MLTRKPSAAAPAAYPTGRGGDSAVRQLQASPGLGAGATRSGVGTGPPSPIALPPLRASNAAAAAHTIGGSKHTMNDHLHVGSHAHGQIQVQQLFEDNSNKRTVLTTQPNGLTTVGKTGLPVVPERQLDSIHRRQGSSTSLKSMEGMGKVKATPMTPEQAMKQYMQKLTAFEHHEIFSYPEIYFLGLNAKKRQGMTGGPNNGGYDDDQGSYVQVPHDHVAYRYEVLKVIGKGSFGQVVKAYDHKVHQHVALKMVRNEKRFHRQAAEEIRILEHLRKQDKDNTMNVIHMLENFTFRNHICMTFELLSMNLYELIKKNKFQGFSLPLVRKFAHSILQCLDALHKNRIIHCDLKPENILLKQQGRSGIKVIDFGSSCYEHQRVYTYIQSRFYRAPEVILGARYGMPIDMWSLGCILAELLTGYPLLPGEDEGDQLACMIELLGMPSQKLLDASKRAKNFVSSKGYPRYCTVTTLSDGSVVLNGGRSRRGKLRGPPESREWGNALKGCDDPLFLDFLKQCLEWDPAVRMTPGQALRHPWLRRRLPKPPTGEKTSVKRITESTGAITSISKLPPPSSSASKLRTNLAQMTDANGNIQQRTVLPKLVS
Nature of the series: Inhibition of wild-type human full length DYRK2 (M1 to S528 residues) expressed in mammalian expression system assessed as remaining activity at 1 uM by Kinomescan method relative to control. In short, it runs like this:
as §1

Series [7] concerns the target Cyclin-dependent kinase 2 (Homo sapiens) (UniProt P24941). Nature of the series: Inhibition of wild-type human full length CDK2 (M1 to L298 residues) expressed in bacterial expression system assessed as remaining activity at 1 uM by Kinomescan method relative to control. In short, it runs like this:
as §1

Series [8] deals with Dual specificity tyrosine-phosphorylation-regulated kinase 1B (Homo sapiens) (UniProt Q9Y463). Nature of the series: Inhibition of wild-type human full length DYRK1B (M1 to S629 residues) expressed in bacterial expression system assessed as remaining activity at 1 uM by Kinomescan method relative to control. A digest of the protocol:
as §1

Series [9] is described as follows: Metabolic stability in human liver microsomes. Format: ADME, Microsome. To be noted: read-out: Stabilty.
The nature of series [10]: Metabolic stability in rat liver microsomes. Format: ADME, Microsome. To be noted: read-out: Stabilty. On the technique in general: Liver microsomes are a subcellular fraction often used to study metabolism.
Series [11] has as its target Dual specificity protein kinase CLK1 (Homo sapiens, UniProt P49759). Nature of the series: Inhibition of wild-type human full length CLK1 (M1 to I484 residues) expressed in bacterial expression system assessed as remaining activity at 1 uM by Kinomescan method relative to control. A digest of the protocol:
as §1

Series [12] deals with Dual specificity protein kinase CLK2 (Homo sapiens) (UniProt P49760). Nature of the series: Inhibition of wild-type human partial length CLK2 (D144 to R498 residues) expressed in bacterial expression system assessed as remaining activity at 1 uM by Kinomescan method relative to control. In short, it runs like this: as §1
Chain of Dual specificity protein kinase CLK2 (Homo sapiens) (P49760 whole entry, looked up, the tested form may be a part): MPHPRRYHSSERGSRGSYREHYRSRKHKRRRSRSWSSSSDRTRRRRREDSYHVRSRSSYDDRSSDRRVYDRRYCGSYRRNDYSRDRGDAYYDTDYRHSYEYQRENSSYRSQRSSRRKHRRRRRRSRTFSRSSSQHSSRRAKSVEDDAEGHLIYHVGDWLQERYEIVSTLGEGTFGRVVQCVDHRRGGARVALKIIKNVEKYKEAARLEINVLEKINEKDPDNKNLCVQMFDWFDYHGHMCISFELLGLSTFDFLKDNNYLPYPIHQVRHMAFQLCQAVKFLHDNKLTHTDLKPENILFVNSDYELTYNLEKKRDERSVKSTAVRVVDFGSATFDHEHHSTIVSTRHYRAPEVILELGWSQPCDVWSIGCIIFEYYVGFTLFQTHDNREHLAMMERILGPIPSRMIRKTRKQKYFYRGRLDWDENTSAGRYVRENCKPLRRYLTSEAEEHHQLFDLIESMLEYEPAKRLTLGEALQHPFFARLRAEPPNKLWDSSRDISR
Series [13] has as its target T1, Dual specificity tyrosine-phosphorylation-regulated kinase 1A. Nature of the series: Inhibition of human DYRK1A-mediated tau phosphorylation expressed in HEK293 cells incubated for 2 hrs by ELISA. Format: cell-based. (An ELISA detects its analyte on a solid surface through an enzyme-linked reagent.)

Converted amounts (≈) assume the structure as drawn.

Chain of Dual specificity protein kinase CLK1 (P49759 whole entry, looked up, the tested form may be a part): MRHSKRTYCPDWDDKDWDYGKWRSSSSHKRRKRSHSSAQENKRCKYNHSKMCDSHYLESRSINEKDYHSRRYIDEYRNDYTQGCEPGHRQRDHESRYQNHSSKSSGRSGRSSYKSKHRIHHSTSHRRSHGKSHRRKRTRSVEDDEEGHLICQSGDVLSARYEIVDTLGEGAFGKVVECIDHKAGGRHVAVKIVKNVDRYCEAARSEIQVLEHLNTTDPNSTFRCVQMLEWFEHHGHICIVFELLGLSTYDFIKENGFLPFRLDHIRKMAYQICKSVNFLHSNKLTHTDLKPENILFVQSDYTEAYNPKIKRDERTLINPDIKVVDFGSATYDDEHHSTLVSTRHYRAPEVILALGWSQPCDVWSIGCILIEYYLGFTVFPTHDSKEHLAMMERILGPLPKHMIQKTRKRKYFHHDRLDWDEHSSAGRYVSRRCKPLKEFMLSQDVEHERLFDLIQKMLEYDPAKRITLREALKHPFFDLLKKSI
Chain of Dual specificity protein kinase CLK3 (Homo sapiens) (P49761 whole entry, looked up, the tested form may be a part): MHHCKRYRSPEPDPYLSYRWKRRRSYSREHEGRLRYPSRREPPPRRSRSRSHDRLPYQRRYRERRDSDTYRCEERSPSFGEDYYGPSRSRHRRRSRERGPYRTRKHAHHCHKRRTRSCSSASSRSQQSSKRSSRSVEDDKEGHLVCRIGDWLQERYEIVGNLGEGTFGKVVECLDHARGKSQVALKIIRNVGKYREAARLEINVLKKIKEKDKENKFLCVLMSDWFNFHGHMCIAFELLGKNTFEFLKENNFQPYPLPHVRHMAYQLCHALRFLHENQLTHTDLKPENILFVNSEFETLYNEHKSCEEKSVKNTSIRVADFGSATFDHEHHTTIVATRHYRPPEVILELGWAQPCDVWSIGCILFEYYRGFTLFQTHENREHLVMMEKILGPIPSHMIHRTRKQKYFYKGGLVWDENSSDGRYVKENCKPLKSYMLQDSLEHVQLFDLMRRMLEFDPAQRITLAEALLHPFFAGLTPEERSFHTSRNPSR
Chain of Dual specificity tyrosine-phosphorylation-regulated kinase 1B (Homo sapiens) (Q9Y463 whole entry, looked up, the tested form may be a part): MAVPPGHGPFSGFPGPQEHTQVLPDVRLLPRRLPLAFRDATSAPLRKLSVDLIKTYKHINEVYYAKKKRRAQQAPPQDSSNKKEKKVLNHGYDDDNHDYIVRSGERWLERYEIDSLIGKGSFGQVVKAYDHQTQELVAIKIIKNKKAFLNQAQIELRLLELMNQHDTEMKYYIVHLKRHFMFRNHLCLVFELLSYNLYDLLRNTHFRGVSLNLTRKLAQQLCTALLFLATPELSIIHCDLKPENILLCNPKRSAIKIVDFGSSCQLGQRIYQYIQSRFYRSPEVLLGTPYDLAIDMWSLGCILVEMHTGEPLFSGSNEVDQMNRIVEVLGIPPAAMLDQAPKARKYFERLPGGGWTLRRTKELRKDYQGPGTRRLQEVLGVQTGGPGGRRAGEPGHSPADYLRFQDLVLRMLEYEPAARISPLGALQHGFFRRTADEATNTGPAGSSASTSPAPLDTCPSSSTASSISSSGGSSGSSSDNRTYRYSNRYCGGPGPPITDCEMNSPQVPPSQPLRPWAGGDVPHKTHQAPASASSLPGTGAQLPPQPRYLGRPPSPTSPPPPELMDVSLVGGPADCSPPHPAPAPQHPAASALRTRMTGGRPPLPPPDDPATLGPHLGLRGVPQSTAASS

Turning to `CN(C)c1ncc(Cl)c(-c2cnn3ncccc23)n1`, in [1], the Kd was 0.963 µM. The same molecule had an IC50 in series [2] of 0.331 µM.

In the case of `CN(c1nccc(-c2cnn3ncccc23)n1)C1CC1`, the solubility thermodynamic in series [3] is 60 µg/mL (≈ 225 µM). For the same molecule, the Activity is 96% in series [4]; 91% in [5]; 100% in [6]; 100% in [7]; 43% in series [8]; 79% in series [11]. Moreover, the Activity in series [12] stood at 95%. Also, in [1], the dissociation constant Kd came to 0.0904 µM. Further, the microsomal CLint was 71 µL/min/mg in series [9] and 434 µL/min/mg in [10]. In series [2], this molecule gave a half-inhibitory concentration (IC50) of 0.115 µM.

For the molecule `CNc1nccc(-c2cnn3ncccc23)n1`, the Kd in series [1] came to 0.055 µM. The molecule also had an IC50 in series [2] of 0.182 µM.

As to `Nc1nccc(-c2cnn3ncccc23)n1`, the Kd in series [1] was 0.134 µM. This molecule also had an IC50 in series [2] of 0.525 µM.

Turning to `COc1ccnn2ncc(-c3ccnc(N(C)C)n3)c12`, the solubility thermodynamic in series [3] came out at 70 µg/mL (≈ 259 µM). For the same molecule, the Activity in [4] was determined as 83%; in series [5], 100%; in series [6], 24%; in [7] it was 100%; in series [8] it was 0.7%; in [11], 7.8%. In addition, the Activity in series [12] is 12%. Also, the microsomal CLint in series [9] worked out at 89 µL/min/mg; in series [10], 77 µL/min/mg. The IC50 in [2] is 0.138 µM.

For the molecule `CN(C)c1ncnc(-c2cnn3ncccc23)n1`, the solubility thermodynamic in series [3] came out at 50 µg/mL (≈ 207 µM). In addition, the Kd in series [1] was found to be 0.153 µM. Besides, the microsomal CLint in [9] was determined as 93.6 µL/min/mg; in [10], 105 µL/min/mg. This molecule showed an IC50 in [2] of 0.182 µM.

As to `c1cnn2ncc(-c3ccnc(N4CCC45COC5)n3)c2c1`, the solubility thermodynamic in series [3] was 60 µg/mL (≈ 204 µM). Further, the Activity worked out at 54% in series [4]; 75% in [5]; 11% in series [6]; 100% in series [7]; 8.3% in series [8]; 33% in series [11]. For the same molecule, in series [12], the Activity amounted to 13%. Further, the Kd in [1] came to 0.064 µM. For the same molecule, the microsomal CLint stood at 126 µL/min/mg in series [9] and 119 µL/min/mg in series [10]. The molecule also gave an IC50 in series [2] of 0.0794 µM.

For the molecule `CN(C)c1ncc(F)c(-c2cnn3ncccc23)n1`, the half-maximal inhibitory concentration (IC50) in [13] was 0.25 µM; in series [2], 0.0575 µM. Further, the solubility thermodynamic in series [3] came to 30 µg/mL (≈ 116 µM). In addition, the Activity in [4] amounted to 84%; in series [5], 93%; in [6] it was 55%; in series [7], 100%; in series [8] it was 71%; in series [11] it was 53%. Besides, in [12], the Activity is 54%. In addition, in series [1], the Kd was determined as 0.012 µM. The microsomal CLint is 697 µL/min/mg in series [9] and 983 µL/min/mg in series [10].

As to `CN(C)c1nccc(-c2cnc3ncccn23)n1`, in series [3], the solubility thermodynamic worked out at 470 µg/mL (≈ 1960 µM). The Activity stood at 56% in [4]; 77% in series [5]; 35% in series [6]; 86% in [7]; 6.2% in series [8]; 20% in series [11]. Besides, in [12], the Activity was determined as 31%. In addition, the microsomal CLint in [9] worked out at 154 µL/min/mg; in [10], 96 µL/min/mg. Moreover, in series [2], the half-maximal inhibitory concentration (IC50) was 0.158 µM.

Usually Kd stands for the free concentration of one partner at which half of the binding sites on the other are occupied at equilibrium, for simple one-to-one binding. For orientation: IC50 means the concentration that inhibits the measured activity by half. Read a low IC50 as higher potency.

Values taken from ChEMBL document CHEMBL4808225, “Discovery and Characterization of Selective and Ligand-Efficient DYRK Inhibitors” (J Med Chem, 2021).
